The record followed here is publication PMC2757127 (Platelets, 2008).

Like-named read-outs stand apart in the source and are kept apart here.

Holding throughout (type): cell-based
One experiment concerns the target LPA4 (Homo sapiens, UniProt Q99677). Put plainly: LPA-elicited Ca2+ transients in CHO cells stably expressing LPA4. As to conditions: for Effect on LPA4: Table II, heterologously expressed LPA4.
For the next experiment, the target named is LPA1 (Homo sapiens, UniProt Q92633). The experiment in a line: LPA-elicited Ca2+ transients in RH7777 cells stably expressing LPA1. As to conditions: for Effect on LPA1: heterologously expressed LPA1. The gist of the method: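 RH7777 cells stably expressing receptor, seeded on poly-L-lysine-coated wells at 5 × 10^4 cells/well overnight. Serum-starved 6 h in modified Krebs buffer (pH 7.4), loaded with Fura-2 AM for 35 min with 2% pluronic acid. Ca2+ recorded as the ratio of 520 nm emission at 340/380 nm excitation. Albumin arm: 15 µM BSA for 5 min before LPA. Quadruplicate.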

The next experiment concerns the target LPA5 (Homo sapiens, UniProt Q9H1C0). Put plainly: LPA-elicited Ca2+ transients in RH7777 cells transiently transfected with LPA5. As to conditions: for Effect on LPA5: heterologously expressed LPA5; for Emax: relative to LPA 18:1.
A further experiment concerns the target T1, LPA3 (Homo sapiens, UniProt Q9UBY5).
T1 sequence (Q9UBY5 1-353): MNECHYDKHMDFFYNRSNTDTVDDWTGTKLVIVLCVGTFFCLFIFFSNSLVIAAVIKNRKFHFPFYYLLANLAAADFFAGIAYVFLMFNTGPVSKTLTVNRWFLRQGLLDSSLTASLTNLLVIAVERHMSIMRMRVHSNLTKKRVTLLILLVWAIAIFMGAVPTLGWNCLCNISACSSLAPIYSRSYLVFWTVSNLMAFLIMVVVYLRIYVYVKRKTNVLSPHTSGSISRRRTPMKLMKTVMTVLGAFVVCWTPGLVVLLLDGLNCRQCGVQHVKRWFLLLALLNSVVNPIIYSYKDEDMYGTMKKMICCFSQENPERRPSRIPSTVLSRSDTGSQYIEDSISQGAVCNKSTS
Put plainly: LPA-elicited Ca2+ transients in RH7777 cells stably expressing LPA3. As to conditions: for Effect on LPA3: heterologously expressed LPA3.

A further experiment addresses LPA2 (Homo sapiens, UniProt Q9HBW0). The experiment in a line: LPA-elicited Ca2+ transients in RH7777 cells stably expressing LPA2. As to conditions: for Effect on LPA2: heterologously expressed LPA2.
Another experiment concerns human platelets. Put plainly: Measurement of platelet cAMP. As to conditions: LPA 0.02–40 µM, 30 s–15 min; iloprost 50 nM, 1 minute. A digest of the protocol: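 Human platelets from PRP pretreated with acetylsalicylic acid 1 mM and apyrase 0.3 U/mL (15 min, 37°C), washed, resuspended at 400,000/µL in HEPES buffer with glucose and apyrase (pH 7.4). Stirred suspensions were warmed 2 min at 37°C, then exposed to agonist for the set time. cAMP was measured by enzyme immunoassay. Mean ± SD, n=3 donors; Student's test, P 0.05.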

In a further experiment the test system is washed human platelets. Put plainly: Platelet shape change. As to conditions: read-out: Platelets EC50, Table IV, n=4, mean ± SD. A digest of the protocol: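 Washed human platelets were prepared from aspirin (1 mM)/apyrase-treated PRP and resuspended at 400,000/µL in HEPES buffer (pH 7.4) with glucose and 0.6 U/mL apyrase. Stirred at 1100 rpm and 37°C for 2 min, then given increasing agonist concentrations in methanol or FAF-BSA buffer (lipid:BSA 4:1). Shape change read as the fall in light transmission in an aggregometer. Four donors.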

Where [1] appears, read: read-out: LPA5 transiently transfected RH7777 cells EC50, Table IV, mean ± SD.
The mark [2] stands for this setting: 15µM FAF-BSA, 5 min pre-incubation.

LPA5, sequence (Q9H1C0 whole entry): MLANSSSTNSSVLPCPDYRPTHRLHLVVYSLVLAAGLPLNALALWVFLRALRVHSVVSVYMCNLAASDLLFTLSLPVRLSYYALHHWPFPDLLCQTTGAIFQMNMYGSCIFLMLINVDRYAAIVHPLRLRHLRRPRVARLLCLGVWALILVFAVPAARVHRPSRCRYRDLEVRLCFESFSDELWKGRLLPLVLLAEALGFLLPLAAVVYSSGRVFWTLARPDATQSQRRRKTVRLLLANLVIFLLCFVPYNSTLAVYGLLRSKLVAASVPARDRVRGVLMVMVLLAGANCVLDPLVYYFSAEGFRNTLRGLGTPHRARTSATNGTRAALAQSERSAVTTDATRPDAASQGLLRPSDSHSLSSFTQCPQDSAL
LPA1, sequence (Q92633 whole entry): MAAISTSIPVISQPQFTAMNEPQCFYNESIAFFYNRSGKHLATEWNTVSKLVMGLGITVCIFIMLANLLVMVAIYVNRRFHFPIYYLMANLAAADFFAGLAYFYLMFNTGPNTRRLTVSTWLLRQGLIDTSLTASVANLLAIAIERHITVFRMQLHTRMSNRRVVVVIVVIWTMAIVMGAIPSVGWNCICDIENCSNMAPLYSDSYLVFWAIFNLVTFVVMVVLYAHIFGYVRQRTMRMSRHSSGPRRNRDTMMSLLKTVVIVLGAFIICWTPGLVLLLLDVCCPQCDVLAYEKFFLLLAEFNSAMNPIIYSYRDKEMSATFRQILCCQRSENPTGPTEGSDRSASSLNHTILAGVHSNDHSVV
LPA2, sequence (Q9HBW0 whole entry): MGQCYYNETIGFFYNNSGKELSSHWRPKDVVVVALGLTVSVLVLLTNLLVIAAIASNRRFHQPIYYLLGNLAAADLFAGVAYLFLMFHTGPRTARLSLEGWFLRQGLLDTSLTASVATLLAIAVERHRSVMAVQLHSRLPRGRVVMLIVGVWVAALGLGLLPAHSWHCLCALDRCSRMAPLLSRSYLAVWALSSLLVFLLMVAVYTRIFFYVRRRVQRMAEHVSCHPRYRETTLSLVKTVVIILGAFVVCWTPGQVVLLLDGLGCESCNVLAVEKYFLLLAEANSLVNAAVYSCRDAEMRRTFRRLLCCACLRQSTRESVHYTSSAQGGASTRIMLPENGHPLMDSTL
LPA4, sequence (Q99677 whole entry): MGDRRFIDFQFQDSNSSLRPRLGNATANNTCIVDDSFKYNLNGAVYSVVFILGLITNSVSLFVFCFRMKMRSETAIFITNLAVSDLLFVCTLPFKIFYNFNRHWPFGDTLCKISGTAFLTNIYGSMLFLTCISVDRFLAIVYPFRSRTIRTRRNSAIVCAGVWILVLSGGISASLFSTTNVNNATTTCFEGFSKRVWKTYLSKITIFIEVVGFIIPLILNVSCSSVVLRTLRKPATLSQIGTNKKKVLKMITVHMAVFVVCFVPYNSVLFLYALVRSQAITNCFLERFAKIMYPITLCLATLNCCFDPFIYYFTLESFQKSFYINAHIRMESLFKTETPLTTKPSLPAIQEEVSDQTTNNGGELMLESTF

Regarding `CCCCCCCCCCCCCCCC(=O)N[C@@H](COP(=O)(O)O)C(=O)O` [NPSPA, N-palmitoyl-serine phosphoric acid], on LPA4, the “Effect on LPA4” value is reported as “No effect”. On LPA1 (Table II), the “Effect on LPA1” value is “Partial agonist”. Further, the concentration for a half-maximal effect (EC50) stood at 740 nM on LPA1 (Table II, LPA1); 420 nM at LPA5 (Table II, LPA5); 730 nM on LPA3 (Table II, LPA3); 11900 nM at LPA2 (Table II, LPA2). Further, the Emax was determined as 63% on LPA1 (Table II, LPA1, relative to LPA 18:1); 23% on LPA5 (Table II, LPA5); 81% at LPA3 (Table II, LPA3, relative to LPA 18:1); 46% at LPA2 (Table II, LPA2, relative to LPA 18:1). Also, at LPA5 (Table II), the “Effect on LPA5” value is on record as “Partial agonist”. Moreover, on LPA3 (Table II), the “Effect on LPA3” value is recorded as “Partial agonist”. Also, the “Effect on LPA2” value at LPA2 (Table II) is “Partial agonist”.

With `CCCCCCCCCCCCCCCC(=O)N[C@@H](Cc1ccc(OP(=O)(O)O)cc1)C(=O)O` [NPTPA, N-palmitoyl-tyrosine phosphoric acid], the “Effect on LPA4” value at LPA4 is recorded as “No effect”. For the same molecule, the “Effect on LPA1” value at LPA1 (Table II) is “Antagonist”. The Ki at LPA1 (Table II, LPA1, inhibitory binding constant) worked out at 530 nM; on LPA1 (read-out: Ki at LPA1, text b35) it was 533 nM. On LPA5 (Table II), the “Effect on LPA5” value is given as “Partial agonist”. Besides, at LPA5 (Table II, LPA5), the Emax is 72.0%. Also, the “Effect on LPA3” value on LPA3 (Table II) is “No effect”. For the same molecule, the “Effect on LPA2” value at LPA2 (Table II) is “No effect”.

Take `CCCCCCCCCCCCCCCC(=O)OC[C@@H](O)COP(=O)(O)O` [acyl-LPA 16:0]: in the experiment with human platelets, the “Change in platelet cAMP levels” value was “did not affect”.

For the molecule `CCCCCCCCCCCCCCCCOC[C@@H](O)COP(=O)(O)O` [alkyl-LPA 16:0], the concentration for a half-maximal effect (EC50) on LPA5 (setting [1]) stood at 4.1 ± 2.1 nM; in the experiment on washed human platelets, 4.6 ± 0.98 nM. Moreover, the “Change in platelet cAMP levels” value in the experiment on human platelets is listed as “did not affect”.

As for `CCCCCCCCCCCCCCCCCCOC[C@@H](O)COP(=O)(O)O` [alkyl-LPA 18:0], the EC50 amounted to 69.9 ± 21.4 nM at LPA5 (setting [1]) and 20.2 ± 17.5 nM in the experiment with washed human platelets.

For `CC#CCC(C)[C@H](O)/C=C/[C@@H]1[C@H]2C/C(=C/CCCC(=O)O)C[C@H]2C[C@H]1O` (stereo partly drawn) [iloprost], in the experiment with human platelets, the “Change in platelet cAMP levels” value is given as “robust increase”.

As for “fatty acid free bovine serum albumin [FAF-BSA]”, the “Inhibition of LPA4 activation” value with LPA4 (setting [2]) came out at 40%. In addition, the “Effect on activation of LPA1 by LPA” value in the experiment with LPA1 (setting [2]) was “did not inhibit”. Besides, the “Effect on activation of LPA5 by LPA” value with LPA5 (setting [2]) is “did not inhibit”. Further, in the experiment with LPA3 (setting [2]), the “Effect on activation of LPA3 by LPA” value is “did not inhibit”. Besides, the “Effect on activation of LPA2 by LPA” value with LPA2 (setting [2]) is on record as “did not inhibit”.

What is called EC50 is the midpoint of the concentration-response curve. Usually Emax stands for the size of the effect at its maximum, as opposed to the concentration needed. As a reminder, the Ki is a measure of affinity in units of concentration, obtained from inhibition or displacement.
